≈ marks a conversion by molar mass, not a printed value.
system: not listed separately; test: Lipophilicity, log D of the compound; settings: octanol/water

Compound | logD
C[S+]([O-])Cc1ccc(C(=O)Nc2cccnc2C(=O)NCC2CCOCC2)c2ccccc12 (stereo not given) | 2.8
O=C(NCC1CCOCC1)c1ncccc1NC(=O)c1cccc2ccccc12 | 5.1
O=C(NCC1CCCCC1)c1cc(Cl)ccc1NC(=O)c1cccc2ccccc12 | 7.8
O=C(NCC1CCC1)c1ncccc1NC(=O)c1ccc(Cn2ccnn2)c2ccccc12 | 5.3
C[S@+]([O-])Cc1ccc(C(=O)Nc2cccnc2C(=O)NCC2CCOCC2)c2ccccc12 | 2.9
O=C(NCC1CCC1)c1nc(OCCOCCO)ccc1NC(=O)c1ccnc2ccccc12 | 4.1
C[S+]([O-])Cc1ccc(C(=O)Nc2ccc(OCCOCCO)nc2C(=O)NCC2CCC2)c2ccccc12 (stereo not given) | 3.2
C[S+]([O-])Cc1ccc(C(=O)Nc2nccnc2C(=O)NCC2CCC2)c2ccccc12 (single isomer, unassigned) | 2.7
COc1ccc(NC(=O)c2ccc(Cn3ccnn3)c3ccccc23)c(C(=O)NCC2CCC2)n1 | 5.7

target: T1, Cannabinoid receptor 1 (Homo sapiens, UniProt P21554); test: Displacement of [3H]-CP55,940 from human CB1 receptor expressed in HEK293S cell membranes by scintillation counting analysis; settings: not given
T1 sequence (P21554 whole entry): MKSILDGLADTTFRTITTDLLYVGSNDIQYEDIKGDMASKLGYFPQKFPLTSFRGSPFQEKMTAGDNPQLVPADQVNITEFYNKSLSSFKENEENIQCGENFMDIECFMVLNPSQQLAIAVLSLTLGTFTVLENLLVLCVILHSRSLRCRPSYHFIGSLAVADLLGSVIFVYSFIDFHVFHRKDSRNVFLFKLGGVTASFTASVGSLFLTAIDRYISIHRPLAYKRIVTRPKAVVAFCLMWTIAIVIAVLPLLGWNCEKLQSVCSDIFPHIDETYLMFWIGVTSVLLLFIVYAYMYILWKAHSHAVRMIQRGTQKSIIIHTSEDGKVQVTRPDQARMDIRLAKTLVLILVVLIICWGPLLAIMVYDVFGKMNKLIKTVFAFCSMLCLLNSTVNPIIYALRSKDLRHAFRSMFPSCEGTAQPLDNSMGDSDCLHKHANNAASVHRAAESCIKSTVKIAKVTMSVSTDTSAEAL

Compound | IC50
C[S+]([O-])Cc1ccc(C(=O)Nc2cccnc2C(=O)NCC2CCOCC2)c2ccccc12 (stereo not given) | 49 nM
O=C(NCC1CCOCC1)c1ncccc1NC(=O)c1cccc2ccccc12 | 31 nM
O=C(NCC1CCCCC1)c1cc(Cl)ccc1NC(=O)c1cccc2ccccc12 | 160 nM
O=C(NCC1CCC1)c1ncccc1NC(=O)c1ccc(Cn2ccnn2)c2ccccc12 | 710 nM
C[S@+]([O-])Cc1ccc(C(=O)Nc2cccnc2C(=O)NCC2CCOCC2)c2ccccc12 | 600 nM
O=C(NCC1CCC1)c1nc(OCCOCCO)ccc1NC(=O)c1ccnc2ccccc12 | 10000 nM
C[S+]([O-])Cc1ccc(C(=O)Nc2ccc(OCCOCCO)nc2C(=O)NCC2CCC2)c2ccccc12 (stereo not given) | 7.2 nM
C[S+]([O-])Cc1ccc(C(=O)Nc2nccnc2C(=O)NCC2CCC2)c2ccccc12 (single isomer, unassigned) | 37 nM
COc1ccc(NC(=O)c2ccc(Cn3ccnn3)c3ccccc23)c(C(=O)NCC2CCC2)n1 | 0.97 nM

target: T1, Cannabinoid receptor 1; test: Agonist activity at human CB1 receptor expressed in HEK293S cell membranes after 1 hr by GTPgamma[35S] binding assay relative to WIN 55,212-2; settings: not given
Method in brief: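 HEK293S membranes with cloned human CB1 (5 µg protein/well) in Hepes buffer pH 7.4, 100 mM NaCl, 5 mM MgCl2, 1 mM EDTA, 0.1% BSA, 15 µM GDP final. GTPγ[35S] added to start, 1 h at rt, filtered, counted. Basal from 8 wells; maximum from 8 wells with 10 µM reference agonist. Emax expressed as % of that reference. 10-point curves; mean of three experiments.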

Compound | Emax
C[S+]([O-])Cc1ccc(C(=O)Nc2cccnc2C(=O)NCC2CCOCC2)c2ccccc12 (stereo not given) | 110%
O=C(NCC1CCOCC1)c1ncccc1NC(=O)c1cccc2ccccc12 | 110%
O=C(NCC1CCCCC1)c1cc(Cl)ccc1NC(=O)c1cccc2ccccc12 | 77%
O=C(NCC1CCC1)c1ncccc1NC(=O)c1ccc(Cn2ccnn2)c2ccccc12 | 110%
O=C(NCC1CCC1)c1nc(OCCOCCO)ccc1NC(=O)c1ccnc2ccccc12 | 130%
C[S+]([O-])Cc1ccc(C(=O)Nc2ccc(OCCOCCO)nc2C(=O)NCC2CCC2)c2ccccc12 (stereo not given) | 120%
COc1ccc(NC(=O)c2ccc(Cn3ccnn3)c3ccccc23)c(C(=O)NCC2CCC2)n1 | 54%

system: Canis familiaris; test: Inhibition of transient lower esophageal sphincter relaxations in intragastrically dosed dog; type: functional, organism-based; settings: Canis lupus familiaris
Method in brief: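 Dogs with esophagostomy and water-perfused Dentsleeve manometry (gastric, LES, esophageal pressures). Dosed intragastrically 30 min before start; TLESRs counted over 45 min. TLESR: LES pressure falls >1 mmHg/s to <2 mmHg above gastric, lasting >1 s, no swallow within 2 s before. Each dog its own control against five prior control runs; mean ± S.E.M.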

Compound | inhibition
C[S+]([O-])Cc1ccc(C(=O)Nc2ccc(OCCOCCO)nc2C(=O)NCC2CCC2)c2ccccc12 (stereo not given) | Dose-dependent effect

target: Cannabinoid receptor 2 (Homo sapiens, UniProt P34972); test: Displacement of [3H]-CP55,940 from human CB2 receptor expressed in Sf9 cell membranes by scintillation counting analysis; settings: not given
Method in brief: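 Membranes from Sf9 cells expressing cloned hCB2 (baculovirus) in 50 mM Tris, 2.5 mM EDTA, 5 mM MgCl2, 0.5 mg/mL fatty-acid-free BSA, pH 7.4. 60 min at rt, GF/B filtration, scintillation counting. 10-point curves; IC50 mean of three independent experiments.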

Sequence of Cannabinoid receptor 2 (P34972 whole entry): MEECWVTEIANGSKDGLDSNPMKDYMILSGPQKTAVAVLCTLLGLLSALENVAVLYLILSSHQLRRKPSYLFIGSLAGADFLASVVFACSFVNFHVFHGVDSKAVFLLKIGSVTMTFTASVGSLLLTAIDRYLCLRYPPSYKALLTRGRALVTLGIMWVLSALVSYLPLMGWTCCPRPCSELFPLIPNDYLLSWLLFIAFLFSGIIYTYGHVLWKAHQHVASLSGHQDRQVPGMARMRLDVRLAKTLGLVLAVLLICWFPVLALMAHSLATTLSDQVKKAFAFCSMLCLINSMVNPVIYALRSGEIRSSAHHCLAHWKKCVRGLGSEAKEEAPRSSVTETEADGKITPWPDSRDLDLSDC

Compound | IC50
C[S+]([O-])Cc1ccc(C(=O)Nc2cccnc2C(=O)NCC2CCOCC2)c2ccccc12 (stereo not given) | 2500 nM
O=C(NCC1CCOCC1)c1ncccc1NC(=O)c1cccc2ccccc12 | 260 nM
O=C(NCC1CCCCC1)c1cc(Cl)ccc1NC(=O)c1cccc2ccccc12 | 1800 nM
O=C(NCC1CCC1)c1ncccc1NC(=O)c1ccc(Cn2ccnn2)c2ccccc12 | 65 nM
O=C(NCC1CCC1)c1nc(OCCOCCO)ccc1NC(=O)c1ccnc2ccccc12 | 1200 nM
C[S+]([O-])Cc1ccc(C(=O)Nc2ccc(OCCOCCO)nc2C(=O)NCC2CCC2)c2ccccc12 (stereo not given) | 500 nM

system: not listed separately; test: Oral bioavailability in Sprague-Dawley rat at 10 umol/kg; type: ADME, organism-based; settings: in vivo
Method in brief: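 Sprague-Dawley rats given 10 µmol/kg p.o., with i.v. reference dose of 2 µmol/kg.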

Compound | bioavailability
C[S+]([O-])Cc1ccc(C(=O)Nc2cccnc2C(=O)NCC2CCOCC2)c2ccccc12 (stereo not given) | 31%

system: Canis familiaris; test: Inhibition of transient lower esophageal sphincter relaxations in dog at 1 umol/kg dosed measured after 10 mins; type: functional; settings: Canis lupus familiaris

Compound | inhibition in vivo at 1 µmol/kg
C[S+]([O-])Cc1ccc(C(=O)Nc2ccc(OCCOCCO)nc2C(=O)NCC2CCC2)c2ccccc12 (stereo not given) | 5.9%

target: Voltage-gated inwardly rectifying potassium channel KCNH2 (Homo sapiens, UniProt Q12809); test: Inhibition of human ERG expressed in CHO cells by patch clamp assay; type: cell-based; settings: not given
Method in brief: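 Patch clamp (IonWorks) in CHO cells expressing hERG.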

Sequence of Voltage-gated inwardly rectifying potassium channel KCNH2 (Q12809 whole entry): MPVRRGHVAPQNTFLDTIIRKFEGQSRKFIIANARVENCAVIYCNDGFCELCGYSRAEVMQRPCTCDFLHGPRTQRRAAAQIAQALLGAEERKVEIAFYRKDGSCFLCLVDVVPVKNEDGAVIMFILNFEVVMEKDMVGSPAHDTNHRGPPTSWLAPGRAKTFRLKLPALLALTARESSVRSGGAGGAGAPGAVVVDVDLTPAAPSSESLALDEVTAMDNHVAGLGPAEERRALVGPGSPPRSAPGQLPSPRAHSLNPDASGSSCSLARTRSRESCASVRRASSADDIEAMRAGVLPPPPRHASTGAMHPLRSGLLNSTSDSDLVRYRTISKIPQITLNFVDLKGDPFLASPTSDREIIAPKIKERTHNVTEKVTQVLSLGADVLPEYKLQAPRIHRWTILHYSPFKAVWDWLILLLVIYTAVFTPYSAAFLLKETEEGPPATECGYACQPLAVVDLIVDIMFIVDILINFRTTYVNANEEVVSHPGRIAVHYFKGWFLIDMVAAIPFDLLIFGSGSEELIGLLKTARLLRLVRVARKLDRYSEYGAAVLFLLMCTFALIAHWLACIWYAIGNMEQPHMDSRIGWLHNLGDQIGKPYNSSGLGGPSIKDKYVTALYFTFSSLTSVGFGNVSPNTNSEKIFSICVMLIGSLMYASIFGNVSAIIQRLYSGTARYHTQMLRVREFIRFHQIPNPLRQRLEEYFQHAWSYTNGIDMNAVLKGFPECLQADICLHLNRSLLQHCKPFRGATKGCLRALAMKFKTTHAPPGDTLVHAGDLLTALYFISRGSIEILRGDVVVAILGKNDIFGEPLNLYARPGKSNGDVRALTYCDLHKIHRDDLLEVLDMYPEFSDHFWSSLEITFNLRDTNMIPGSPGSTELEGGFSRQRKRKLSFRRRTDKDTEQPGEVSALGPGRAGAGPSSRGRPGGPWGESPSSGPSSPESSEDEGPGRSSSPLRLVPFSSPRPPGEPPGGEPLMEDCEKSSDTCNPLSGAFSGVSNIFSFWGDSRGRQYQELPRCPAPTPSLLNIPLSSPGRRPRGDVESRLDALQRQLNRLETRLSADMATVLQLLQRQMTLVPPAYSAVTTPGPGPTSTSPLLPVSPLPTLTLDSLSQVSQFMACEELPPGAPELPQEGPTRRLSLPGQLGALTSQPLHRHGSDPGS

Compound | IC50
C[S+]([O-])Cc1ccc(C(=O)Nc2cccnc2C(=O)NCC2CCOCC2)c2ccccc12 (stereo not given) | > 32 µM

target: Cytochrome P450 2C9 (Homo sapiens, UniProt P11712); test: Inhibition of human recombinant CYP2C9 expressed in Escherichia coli cells; type: ADME; settings: not given
Sequence (P11712 whole entry): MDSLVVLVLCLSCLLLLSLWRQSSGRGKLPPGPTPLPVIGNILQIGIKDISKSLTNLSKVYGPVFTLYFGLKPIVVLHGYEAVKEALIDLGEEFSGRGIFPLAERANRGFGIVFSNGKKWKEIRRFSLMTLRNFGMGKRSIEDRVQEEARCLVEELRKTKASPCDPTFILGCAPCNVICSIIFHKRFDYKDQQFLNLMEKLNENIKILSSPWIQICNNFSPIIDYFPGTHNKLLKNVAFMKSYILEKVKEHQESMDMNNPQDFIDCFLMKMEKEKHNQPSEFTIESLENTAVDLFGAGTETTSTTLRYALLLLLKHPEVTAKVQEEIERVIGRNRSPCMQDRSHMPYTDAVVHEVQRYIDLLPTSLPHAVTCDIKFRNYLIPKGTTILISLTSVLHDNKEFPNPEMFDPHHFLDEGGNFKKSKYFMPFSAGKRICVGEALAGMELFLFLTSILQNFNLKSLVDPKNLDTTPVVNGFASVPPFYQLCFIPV

Compound | IC50
C[S+]([O-])Cc1ccc(C(=O)Nc2cccnc2C(=O)NCC2CCOCC2)c2ccccc12 (stereo not given) | 19 µM
C[S+]([O-])Cc1ccc(C(=O)Nc2ccc(OCCOCCO)nc2C(=O)NCC2CCC2)c2ccccc12 (stereo not given) | 6.7 µM

system: not listed separately; test: Clearance in Sprague-Dawley rat at 2 umol/kg, iv; type: ADME, organism-based; settings: in vivo
Method in brief: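 Sprague-Dawley rats given 2 µmol/kg i.v.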

Compound | clearance
C[S+]([O-])Cc1ccc(C(=O)Nc2cccnc2C(=O)NCC2CCOCC2)c2ccccc12 (stereo not given) | 14 mL/min/kg

target: Cytochrome P450 3A4 (Homo sapiens, UniProt P08684); test: Inhibition of human recombinant CYP3A4 expressed in Escherichia coli cells; type: ADME; settings: not given
Sequence (P08684 whole entry): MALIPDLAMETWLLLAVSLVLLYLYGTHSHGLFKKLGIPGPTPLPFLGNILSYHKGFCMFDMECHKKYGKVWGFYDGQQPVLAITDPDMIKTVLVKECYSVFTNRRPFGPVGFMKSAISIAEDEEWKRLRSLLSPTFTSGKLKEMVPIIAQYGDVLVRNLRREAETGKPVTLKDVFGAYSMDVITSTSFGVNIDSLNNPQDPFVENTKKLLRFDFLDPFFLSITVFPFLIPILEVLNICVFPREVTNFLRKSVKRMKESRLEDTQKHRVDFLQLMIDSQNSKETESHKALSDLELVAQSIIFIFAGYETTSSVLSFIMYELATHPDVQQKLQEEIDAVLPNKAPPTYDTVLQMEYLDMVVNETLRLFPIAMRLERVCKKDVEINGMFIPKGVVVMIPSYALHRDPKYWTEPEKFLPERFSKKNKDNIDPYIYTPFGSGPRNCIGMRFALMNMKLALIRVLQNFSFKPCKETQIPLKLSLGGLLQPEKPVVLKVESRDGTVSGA

Compound | IC50
C[S+]([O-])Cc1ccc(C(=O)Nc2cccnc2C(=O)NCC2CCOCC2)c2ccccc12 (stereo not given) | > 20 µM
C[S+]([O-])Cc1ccc(C(=O)Nc2ccc(OCCOCCO)nc2C(=O)NCC2CCC2)c2ccccc12 (stereo not given) | 5.5 µM

system: not listed separately; test: Ratio of unbound fraction in brain to plasma in Sprague-Dawley rat; type: ADME, cell-free; settings: not given
Method in brief: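 Steady-state total brain/plasma ratio in Sprague-Dawley rats after 4 h constant-rate i.v. infusion, corrected by unbound fraction in brain (rat brain slices) and in plasma (equilibrium dialysis).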

Compound | BPR
C[S+]([O-])Cc1ccc(C(=O)Nc2cccnc2C(=O)NCC2CCOCC2)c2ccccc12 (stereo not given) | 0.01
C[S+]([O-])Cc1ccc(C(=O)Nc2ccc(OCCOCCO)nc2C(=O)NCC2CCC2)c2ccccc12 (stereo not given) | 0.023
C[S+]([O-])Cc1ccc(C(=O)Nc2nccnc2C(=O)NCC2CCC2)c2ccccc12 (single isomer, unassigned) | 0.011
COc1ccc(NC(=O)c2ccc(Cn3ccnn3)c3ccccc23)c(C(=O)NCC2CCC2)n1 | 0.093

system: Caco-2; test: (§1) Apparent permeability from apical to basolateral side in human Caco2 cells at pH 7.4; type: ADME, cell-based; settings: Caco-2, pH 7.4
Method in brief: (§2)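 Caco-2 monolayers at pH 7.4, apparent permeability measured for apical-to-basolateral transport.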

Compound | Papp
C[S+]([O-])Cc1ccc(C(=O)Nc2nccnc2C(=O)NCC2CCC2)c2ccccc12 (single isomer, unassigned) | 9 ×10⁻⁶ cm/s

system: not listed separately; test: as §1; type: ADME, cell-based; settings: Caco-2, pH 7.4; method in brief: as §2

Compound | Papp A→B
C[S+]([O-])Cc1ccc(C(=O)Nc2cccnc2C(=O)NCC2CCOCC2)c2ccccc12 (stereo not given) | 23 ×10⁻⁶ cm/s
C[S@+]([O-])Cc1ccc(C(=O)Nc2cccnc2C(=O)NCC2CCOCC2)c2ccccc12 | 0.61 ×10⁻⁶ cm/s
C[S+]([O-])Cc1ccc(C(=O)Nc2ccc(OCCOCCO)nc2C(=O)NCC2CCC2)c2ccccc12 (stereo not given) | 26 ×10⁻⁶ cm/s
COc1ccc(NC(=O)c2ccc(Cn3ccnn3)c3ccccc23)c(C(=O)NCC2CCC2)n1 | 0.96 ×10⁻⁶ cm/s

target: T1, Cannabinoid receptor 1; test: Agonist activity at human CB1 receptor expressed in HEK293S cell membranes after 1 hr by GTPgamma[35S] binding assay; settings: not given

Compound | EC50
C[S+]([O-])Cc1ccc(C(=O)Nc2cccnc2C(=O)NCC2CCOCC2)c2ccccc12 (stereo not given) | 87 nM
O=C(NCC1CCOCC1)c1ncccc1NC(=O)c1cccc2ccccc12 | 81 nM
O=C(NCC1CCCCC1)c1cc(Cl)ccc1NC(=O)c1cccc2ccccc12 | 260 nM
O=C(NCC1CCC1)c1ncccc1NC(=O)c1ccc(Cn2ccnn2)c2ccccc12 | 1.4 nM
O=C(NCC1CCC1)c1nc(OCCOCCO)ccc1NC(=O)c1ccnc2ccccc12 | 14 nM
C[S+]([O-])Cc1ccc(C(=O)Nc2ccc(OCCOCCO)nc2C(=O)NCC2CCC2)c2ccccc12 (stereo not given) | 5.1 nM
C[S+]([O-])Cc1ccc(C(=O)Nc2nccnc2C(=O)NCC2CCC2)c2ccccc12 (single isomer, unassigned) | 32 nM
COc1ccc(NC(=O)c2ccc(Cn3ccnn3)c3ccccc23)c(C(=O)NCC2CCC2)n1 | 1.3 nM

system: not listed separately; test: Agonist activity at dog CB1 receptor expressed in HEK293S cell membranes after 1 hr by GTPgamma[35S] binding assay; parameters: species or system Canis lupus familiaris; settings: not given
Method in brief: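 Dog CB1 stably expressed in HEK293S membranes, handled as for human CB1: Hepes buffer pH 7.4 with 100 mM NaCl, 5 mM MgCl2, 1 mM EDTA, 0.1% BSA, 15 µM GDP (final); 5 µg protein/well; GTPγ[35S] tracer; 1 h at rt; filtration and scintillation counting; 10-point curves; mean of three independent experiments.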

Compound | EC50
C[S+]([O-])Cc1ccc(C(=O)Nc2ccc(OCCOCCO)nc2C(=O)NCC2CCC2)c2ccccc12 (stereo not given) | 3 nM

system: not listed separately; test: Ratio of drug level in brain to plasma in Sprague-Dawley rat; type: ADME, cell-free; settings: Sprague-Dawley, brain and plasma, read-out: BPR
Method in brief: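 Total brain-to-plasma ratio from in vivo Sprague-Dawley rat samples, compound given as 4 h constant-rate i.v. infusion to steady state.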

Compound | Kp
C[S+]([O-])Cc1ccc(C(=O)Nc2cccnc2C(=O)NCC2CCOCC2)c2ccccc12 (stereo not given) | 0.018
O=C(NCC1CCOCC1)c1ncccc1NC(=O)c1cccc2ccccc12 | 3
C[S+]([O-])Cc1ccc(C(=O)Nc2ccc(OCCOCCO)nc2C(=O)NCC2CCC2)c2ccccc12 (stereo not given) | 0.02
C[S+]([O-])Cc1ccc(C(=O)Nc2nccnc2C(=O)NCC2CCC2)c2ccccc12 (single isomer, unassigned) | 0.02
COc1ccc(NC(=O)c2ccc(Cn3ccnn3)c3ccccc23)c(C(=O)NCC2CCC2)n1 | 0.31

system: not listed separately; test: Solubility of the compound in Hank's balanced saline solution at pH 7.4 after 24 hrs by HPLC analysis; type: physicochemical; settings: not given
Method in brief: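 Compound in DMSO added to Hanks balanced saline solution pH 7.4, shaken 24 h.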

Compound | solubility at 24 h
C[S+]([O-])Cc1ccc(C(=O)Nc2cccnc2C(=O)NCC2CCOCC2)c2ccccc12 (stereo not given) | 79 µM (≈ 36.8 µg/mL)

system: Canis familiaris; test: Inhibition of transient lower esophageal sphincter relaxations in dog at 2 umol/kg dosed intragastrically measured after 10 mins; type: functional; settings: Canis lupus familiaris, po

Compound | inhibition in vivo at 2 µmol/kg
C[S+]([O-])Cc1ccc(C(=O)Nc2ccc(OCCOCCO)nc2C(=O)NCC2CCC2)c2ccccc12 (stereo not given) | 31.7%

Source: ChEMBL document CHEMBL2311293, “Discovery of agonists of cannabinoid receptor 1 with restricted central nervous system penetration aimed for treatment of gastroesophageal reflux disease” (J Med Chem, 2013)
